Assay outcomes (PubChem)
C2C12 statin: suppressors of simvastatin-induced myotoxicity in C2C12 myotubes; rescue of ATP level, % at 7.49 µM; 330,000 tested, 0.78% active; AID 602340; ATP luminescence, 48 h; scaled: DMSO 0, geranylgeraniol control 100;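 active = mean ATP rescue above about 67%, or every replicate alone reaching that limit, limit read from the data, passing the limit was not always enough; inconclusive = no clear call, values can overlap the other calls; inactive = mean under the limit and some replicate under it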;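 also: myotubes were challenged with 10 µM simvastatin during compound exposure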
XiGFP reactiv: reactivates the inactive X chromosome in mouse fibroblasts; 360,000 tested, 0.055% active; AID 743238; activation, % at 7.58 µM; XiGFP mouse fibroblasts, % GFP-positive cells imaging, 3 d; cells co-treated with 5-aza-dC sensitizer; scaled so ellipticine positive control = 100%;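 active = mean normalized replicate activation at least 10% and every replicate at or above 10%; inconclusive = only one of the two criteria met; inactive = mean below 10% and not all replicates reach 10%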;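 also: 0% = median of on-plate neutral control wells and 100% = ellipticine 6 µM median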
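Material: SV40-immortalized XiGFP fibroblast cells, line 68-5-11 | Buffer or medium: DMEM containing 5-aza-dC | Dosing: One concentration, pinned | Times: 3 d treatment, 15 min room-temperature fixation | Controls: Ellipticine 6 µM positive control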
DENV2 CPE: protects cells from dengue virus 2 cytopathic effect; DENV2-infected cells, cytopathic effect rescue, plate reader; CPE inhibition, % at 9.99 µM; AID 651640; 350,000 tested, 1.7% active; in the data active = CPE inhibition above about 20%, passing the limit was not always enough; inconclusive = no clear call, values can overlap the other calls; tested in BHK-21 cells;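 also: 0% = median of neutral control wells and 100% = median of positive control wells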
E-sel inducer: induces E-selectin expression in human endothelial cells. P16581. HUVEC E-selectin immunofluorescence imaging; normalized: neutral wells 0, TNF-alpha wells 100. activation, % at 7.58 µM. 260,000 tested, 0.37% active. AID 686992;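 active = mean E-selectin-positive cell signal at least 10% of the positive control, reached in at least 60% of replicates, without over 20% cell loss; inconclusive = no rule given, readout overlaps actives, possibly toxicity-flagged; inactive = the rest, including those meeting only one limit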
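Test system: HUVEC; input: 3,000 HUVEC/well; measured by: immunofluorescence imaging; read-out: % PE-positive cells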
PglD DTNB: blocks C. jejuni PglD acetyltransferase activity; purified PglD enzyme, DTNB colorimetric CoA detection; inhibition, % at 12.5 µM; 360,000 tested, 0.098% active; AID 602405; in the data active = inhibition above about 16%, passing the limit was not always enough; inconclusive = no clear call, values can overlap the other calls
FGF22 binding: shifts melting point of recombinant human FGF22. Q9HCT0. activity (Tm shift, normalised), % at 9.99 µM. recombinant FGF22 thermal shift, SYPRO orange fluorescence; percent of sucrose octasulfate shift, DMSO zero. 340,000 tested, 1.5% active. AID 651658;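 active = mean Tm shift, scaled 0 neutral to 100 positive control, at about 1.3% or above, every replicate too, limit read from the data; inconclusive = no clear call, values can overlap the other calls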
Target sequence (Q9HCT0 whole entry, looked up): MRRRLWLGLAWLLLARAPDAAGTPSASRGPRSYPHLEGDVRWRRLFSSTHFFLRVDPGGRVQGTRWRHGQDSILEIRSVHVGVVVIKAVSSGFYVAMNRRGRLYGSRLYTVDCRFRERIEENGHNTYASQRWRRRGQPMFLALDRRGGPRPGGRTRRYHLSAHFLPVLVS
Active calls of the source: *; ? = inconclusive; . = not tested or not shown. The list is not random: actives were taken first. Their share in the collection is about 3.3%.

SMILES | C2C12 statin | XiGFP reactiv | DENV2 CPE | E-sel inducer | PglD DTNB | FGF22 binding
O=C(Nc1ccc(F)cc1F)c1cc2nc3c(c(C(F)(F)F)n2n1)CCCC3 | . | 0 | . | . | 6 | .
CCOc1ccc(NC(=O)CN(C)C(=O)c2ccccc2OCc2c(C)noc2C)cc1OCC | . | 0 | 25* | . | . | -1
CC(C)NC(=O)Nc1cccc2c1O[C@H](CN(C)Cc1ccc(C(F)(F)F)cc1)[C@@H](C)CN([C@@H](C)CO)C2=O | 1 | 0 | 16 | -17 | 4 | 0
O=C(C[C@H]1CC[C@H]2[C@@H](COC[C@H](O)CN2CC2CCOCC2)O1)NCC1CC1 | 1 | 0 | 11 | 0 | 0 | 0
Cc1noc(C)c1NC(=O)Nc1ccc2c(c1)C(=O)N([C@H](C)CO)C[C@H](C)[C@@H](CN(C)S(=O)(=O)c1c(C)noc1C)OCCCC[C@@H](C)O2 | 20 | 0 | -13 | 0 | -2 | 0
CC(C)CC#Cc1ccc2c(c1)O[C@@H](CN(C)C(=O)Nc1ccccc1)[C@@H](C)CN([C@@H](C)CO)S2(=O)=O | 31 | 0 | -6 | 0 | -2 | 0
COc1cc2c(cc1OC)CN(C(=O)CCOc1ccccc1C)CC2 | 6 | 0 | 44* | . | -2 | 0
CCNS(=O)(=O)c1ccc(Br)c(C(=O)OC(C)C(=O)NCC2CCCCC2)c1 (stereo not given) | 1 | 0 | 43* | . | 0 | 0
CNC(=O)/C(C#N)=C/c1ccc(-c2ccccc2[N+](=O)[O-])o1 | . | 0 | 4 | -1 | . | 42
C=CCN1C(=O)[C@@H]2Cc3c([nH]c4ccccc34)C(c3cc(OC)c(OC)c(OC)c3)N2C1=S (stereo not given in full) | 11 | 91* | 4 | 1 | -9 | 0
CN1CCCN(Cc2nc(-c3cccc(C(F)(F)F)c3)no2)CC1 | . | 0 | -6 | 0 | . | 43*
CC(C)C(c1nnnn1CCc1ccccc1)N1CCOCC1 (stereo not given) | -16 | . | . | . | -1 | .
C=CCN1C(=O)[C@@H]2Cc3c([nH]c4ccccc34)C(c3ccc(O)cc3)N2C1=S (stereo not given in full) | -3 | . | . | . | -2 | .
COc1ccc(-c2ccc([C@H]3[C@@H](CO)N4CCCCN(C(=O)c5ccc6c(c5)OCO6)C[C@@H]34)cc2)cc1 | 9 | 0 | 12 | 0 | -1 | 0
CNC[C@H]1OCc2ccccc2-c2c(n(C)c3ccccc23)C(=O)N([C@H](C)CO)C[C@@H]1C | . | 3 | . | . | . | .
O=C(Cn1cccc1C(=O)c1ccccc1)NCc1ccc2c(c1)OCO2 | 12 | . | . | . | -2 | .
CC(C)(O)C#Cc1ccc([C@@H]2[C@@H](CO)N3CCCCN(C(=O)c4ccc(F)cc4)C[C@@H]23)cc1 | -10 | 0 | 83* | 0 | 11 | 0
CC(NC(=O)CN1CCN(c2cccc(Cl)c2)CC1)c1ccccc1 (stereo not given) | -9 | 0 | 44* | . | -3 | 0
CN(C)CCN(Cc1cc2cc3c(cc2[nH]c1=O)OCO3)C(=S)NCc1ccco1 | -2 | 0 | 8 | 0 | . | 43*
COc1ccc(S(=O)(=O)Nc2ccc3c(c2)C(=O)N([C@@H](C)CO)C[C@H](C)[C@H](CN(C)Cc2ccc(Cl)c(Cl)c2)O3)cc1 | . | 0 | 4 | -10 | -1 | -1
CC(C)(C=O)C1=CC(=O)c2ccccc2C1=O | . | 18* | 5 | 0 | . | 0
Cc1noc(C)c1NC(=O)N(C)C[C@H]1Oc2ccc(NC(=O)c3ccncc3)cc2C(=O)N([C@H](C)CO)C[C@@H]1C | 18 | 0 | -15 | 365* | 1 | 0
